Compound activity (PubChem)
A selection: hits, their analogues and other compounds. The true share with any hit is near 4%.
SIRT5 block: sirtuin-5 (human) deacylase inhibition; Purified SirT5, succinyl-peptide AMC, trypsin-coupled fluorescence; inhibition, % at 15 µM; hit rate 1.1% among 330,000; AID 652115; in the data active = inhibition above about 15%
Target sequence (Q9NXA8 whole entry, looked up): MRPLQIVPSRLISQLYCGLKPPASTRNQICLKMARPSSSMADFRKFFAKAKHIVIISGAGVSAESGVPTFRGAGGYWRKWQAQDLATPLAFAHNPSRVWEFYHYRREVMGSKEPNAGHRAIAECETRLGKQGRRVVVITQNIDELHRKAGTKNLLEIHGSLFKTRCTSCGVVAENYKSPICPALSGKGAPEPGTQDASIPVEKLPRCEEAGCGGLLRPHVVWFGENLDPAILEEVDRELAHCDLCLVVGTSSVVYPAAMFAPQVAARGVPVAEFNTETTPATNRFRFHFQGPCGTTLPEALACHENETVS
FGF22 binding: FGF22 (human) thermal shift binding; Q9HCT0; recombinant FGF22 thermal shift, SYPRO orange fluorescence; percent of sucrose octasulfate shift, DMSO zero; activity (Tm shift, normalised), % at 9.99 µM; hit rate 1.5% among 340,000; AID 651658;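 active = mean Tm shift, scaled 0 neutral to 100 positive control, at about 1.3% or above, every replicate too, limit read from the data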
Target sequence (Q9HCT0 whole entry, looked up): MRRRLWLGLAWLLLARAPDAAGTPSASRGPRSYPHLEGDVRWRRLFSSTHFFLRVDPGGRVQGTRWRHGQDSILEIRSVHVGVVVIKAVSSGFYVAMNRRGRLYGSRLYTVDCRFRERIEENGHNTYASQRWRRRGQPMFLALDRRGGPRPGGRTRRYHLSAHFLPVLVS
E-selectin induc: induces E-selectin expression in human endothelial cells | HUVEC E-selectin immunofluorescence imaging; normalized: neutral wells 0, TNF-alpha wells 100 | hit rate 0.37% among 260,000 | activation, % at 7.58 µM | AID 686992;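 active = mean E-selectin-positive cell signal at least 10% of the positive control, reached in at least 60% of replicates, without over 20% cell loss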
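Test system: HUVEC; input: 3,000 HUVEC/well; measured by: immunofluorescence imaging; read-out: % PE-positive cells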
Statin myotox sup: protects C2C12 myotubes from simvastatin toxicity. hit rate 0.78% among 330,000. AID 602340. rescue of ATP level, % at 7.49 µM. ATP luminescence, 48 h; scaled: DMSO 0, geranylgeraniol control 100;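 active = mean ATP rescue above about 67%, or every replicate alone reaching that limit, limit read from the data, passing the limit was not always enough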;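 note: myotubes were challenged with 10 µM simvastatin during compound exposure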
Ecoli rRNA inh: selective bacterial rRNA inhibition in E. coli. E. coli WT GFP vs humanized-ribosome RFP mutants, fluorescence, 24 h; hits give low values; DMSO median 0, no signal -100. GFP signal change (wild-type ribosome), % (test concentration not listed). hit rate 1.6% among 350,000. AID 720706;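 active = significant combined selectivity score with lowered wild-type GFP, culture density cut under 30%, mutant RFP and density less affected; inactive = any of these conditions unmet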
FN deposit inh: fibronectin deposition inhibition | AH1F fibroblasts, Alexa488-fibronectin deposition fluorescence, overnight | inhibition, % at 12.6 µM | hit rate 0.086% among 350,000 | AID 743247;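 active = mean inhibition across replicates of 30% or more, regardless of how many single replicates reach that level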;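 note: positive control wells lacked labelled fibronectin entirely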
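Material: AH1F fibroblasts assembling fluorescent fibronectin matrix; amount: 10000 AH1F cells/well; medium: DMEM, 2% serum; reagent: Alexa488-fibronectin, 24 nM final in well; dosing: single compound dose, delivered by pin transfer; incubation: 1 h adhesion, overnight exposure; detection: fluorescence after three HBSS washes, excitation 485 nm, emission 525 nm; measure: fibronectin deposition inhibition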
Numbers without * were called inactive; · = no result given.

SMILES	SIRT5 block	FGF22 binding	E-selectin induc	Statin myotox sup	Ecoli rRNA inh	FN deposit inh
CCS(=O)(=O)N1CCCCN2[C@H](CO)[C@H](c3ccc(-c4ccc(C(=O)N(C)C)cc4)cc3)[C@@H]2C1	8	0	0	4	1	-34
Cc1ccc(S(=O)(=O)N(C)C[C@H]2OCCCC[C@@H](C)Oc3ccc(NS(=O)(=O)c4ccccc4)cc3C(=O)N([C@H](C)CO)C[C@H]2C)cc1	19*	0	0	-19	0	8
O=C(O)C1C(c2ccccc2)c2ccccc2C(O)C1CO (configuration not stated)	·	43*	0	4	4	7
O=C(Nc1ccccc1)SC1CCCCC1	·	43*	0	1	9	12
Cn1nc(SCc2ccccc2)c(=O)[nH]c1=O	·	43*	1	-1	-3	2
C[C@H](CO)N1C[C@H](C)[C@H](CN(C)C(=O)Nc2ccc(F)cc2)Oc2ccc(NC(=O)CCCN(C)C)cc2C1=O	·	0	-3	-25	3	·
Cc1ccc(CN2CCNC(=O)C2CC(=O)O)o1 (configuration not stated)	-14	0	0	2	11	2
Cc1noc(C)c1NC(=O)N(C)C[C@H]1Oc2ccc(NS(=O)(=O)c3ccc(F)cc3)cc2CC(=O)N([C@H](C)CO)C[C@@H]1C	·	·	·	·	1	·
COC(=O)[C@@H](NS(=O)(=O)c1cc(Br)ccc1Br)C(C)C	0	0	4	3	-26*	-1
Cc1ccc(-n2c(SCC(=O)N3CCCc4ccccc43)nnc2-c2cccnc2)c(C)c1	-1	43*	·	14	9	-8
O=C(NC1CCCC1)[C@H]1[C@H](CO)[C@H]2Cn3c(cccc3=O)[C@@H]1N2Cc1cc(F)ccc1F	4	0	0	19	2	·
CCC(CC)=NNc1cccc([N+](=O)[O-])c1	·	·	·	·	·	-5
Cc1ccc(NC(=S)NC2CCSc3ccccc32)cc1 (configuration not stated)	-1	0	14	-34	-44*	0
Cc1noc(C)c1NC(=O)N(C)C[C@H]1OCc2ccccc2-c2c(n(C)c3ccccc23)C(=O)N([C@H](C)CO)C[C@H]1C	1	0	0	23	2	-11
CC(C)c1cc(CNC(=O)CCc2nnc(CCCc3ccccc3)o2)on1	1	43*	0	·	7	0
Cc1ccc(S(=O)(=O)Oc2cccc(/C=N/n3cnnc3)c2)cc1	-2	0	·	·	-2	5
COc1ccccc1S(=O)(=O)N1CC[C@@H]2[C@@H](CO)Nc3ccc(-c4ccc(F)cc4)cc3[C@@H]21	0	0	0	-10	-3	-3
O=C(COC(=O)c1ccccc1NC(=O)c1ccco1)NC1CC1	-4	0	·	·	7	·
C[C@@H]1CN([C@H](C)CO)C(=O)c2cc(NS(=O)(=O)c3ccccc3)ccc2O[C@@H]1CN(C)Cc1ccc(Oc2ccccc2)cc1	17*	0	0	7	-2	·
CCC(=O)N1[C@H](CO)[C@@H](c2ccccc2)C12CN(C(=O)CN1CCOCC1)C2	·	·	·	·	2	-4
O=C(NC[C@H]1CC[C@@H]2[C@@H](CN2S(=O)(=O)c2ccccc2[N+](=O)[O-])O1)C1CC1	-4	·	·	·	·	·
COc1ccc(S(=O)(=O)Nc2ccc3c(c2)C(=O)N([C@@H](C)CO)C[C@H](C)[C@@H](CN(C)S(=O)(=O)c2ccc(F)cc2)OCCCC[C@@H](C)O3)cc1	12	-1	1	58	0	·
CCC(C)N(C)Cc1cccc(C2(O)CCN(S(=O)(=O)c3ccc(F)cc3)CC2)c1 (configuration not stated)	·	·	·	123*	·	-8
S=C1Nc2ccccc2CS1	1	0	0	·	3	2
CC(=O)c1sc(N/N=C/c2cccc(O)c2)nc1C	-2	0	0	45	-21*	0
SMILES	SIRT5 block	FGF22 binding	E-selectin induc	Statin myotox sup	Ecoli rRNA inh	FN deposit inh
COc1ccc(S(=O)(=O)N(C)C[C@H]2Oc3ccc(NS(=O)(=O)c4ccc(F)cc4)cc3CC(=O)N([C@H](C)CO)C[C@@H]2C)cc1	7	0	2	9	-3	·
C[C@H]1CN([C@@H](C)CO)C(=O)c2cc(NC(=O)CCN3CCOCC3)ccc2O[C@H]1CN(C)C(=O)Nc1ccc2c(c1)OCO2	20*	0	-3	37	1	·
CCCNC(=O)C[C@H]1C[C@@H]2c3cc(NS(=O)(=O)c4ccc(OC)cc4)ccc3O[C@@H]2[C@H](CO)O1	·	0	0	3	0	-1
CCCN1CCN(C(=O)c2ccc(CS(=O)c3ccc(Cl)cc3)o2)CC1 (configuration not stated)	0	0	49*	-5	7	10
CC(C)NC(=O)Nc1ccc2c(c1)CC(=O)N([C@@H](C)CO)C[C@@H](C)[C@@H](CN(C)C(=O)NC1CCCCC1)O2	18*	·	0	-14	3	·
COc1ccc(SC2=C[C@@]3(O)CC[C@@H](O)[C@@](Sc4ccc(OC)cc4)(C2=O)[C@H]3O)cc1	4	0	7	·	1	4
Cc1ccc(S(=O)(=O)NNC(=O)c2c(O)c3ccccc3[nH]c2=O)cc1	17*	0	·	5	3	5
C[C@@H]1CCCCO[C@@H](CN(C)Cc2ccc(Cl)c(Cl)c2)[C@@H](C)CN([C@@H](C)CO)C(=O)c2cc(NC(=O)Cc3ccccc3)ccc2O1	4	-1	0	47	0	·
CCOc1cc(/C=N/Nc2ccc(S(=O)(=O)Nc3ccccc3C(=O)O)cc2[N+](=O)[O-])cc(Cl)c1O	·	0	0	0	-8.1*	2
COc1cc(CN2CC3(CN(S(=O)(=O)c4cn(C)cn4)C3)c3c(n(C)c4cc(OC)ccc34)[C@@H]2CO)cc(OC)c1	3	0	0	·	-3	·
C/C=C/c1cnc2c(c1)C(=O)N([C@@H](C)CO)C[C@H](C)[C@H](CN(C)C(=O)C1CCCCC1)O2	8	0	0	16	4	·
CC1CCCC(C)N1C(=O)CSc1nc2c(c(=O)n(C)c(=O)n2C)n1C (configuration not stated)	2	0	27*	-2	-1	3
C[C@H](CO)N1C[C@H](C)[C@@H](CN(C)C(=O)CC2CC2)Oc2cc(C#CC(C)(C)O)ccc2S1(=O)=O	2	0	0	6	-1	-13
COc1ccc(S(=O)(=O)N2CCCCC2)cc1C(C)C	·	·	·	113*	·	·
O=C(c1ccccc1)N1CCN(C(=O)c2ccc(OC(F)(F)F)cc2)CC1	·	·	·	98*	·	·
Cc1cccnc1NS(=O)(=O)c1cccc([N+](=O)[O-])c1	2	0	·	·	9	4
COc1ccc(C(=O)COC(=O)C2CCC(=O)N2)cc1 (configuration not stated)	17*	0	·	·	25	-4
